Assay results of several laboratories.
Protocols differ between the studies behind these lines. pIC50: −log10 of the molar value.
Kir1 channel protein: Kir1 channel protein (Aedes aegypti, UniProt L0EQS9)
MMP14: Matrix metalloproteinase-14 (MMP14, Homo sapiens, UniProt P50281)
BTK: Tyrosine-protein kinase BTK (BTK, Homo sapiens, UniProt Q06187)

SMILES | target | assay | setting | pIC50
O=S(=O)(c1ccc(F)cc1)N1CCN(c2ccc(C(F)(F)F)c(NCc3ccncc3)c2)CC1 | Kir1 channel protein | ion flux, inhibitor | – | 5.05 to 5.40
Cc1noc(-c2cc3cc(-c4nc(C(=O)NCc5ccccn5)[nH]c4C)ccc3[nH]2)n1 | MMP14 | enzyme activity, inhibitor | – | < 4.70
CCS(=O)(=O)N1CCN(c2ccc([N+](=O)[O-])c(NCc3cccnc3)c2)CC1 | Kir1 channel protein | ion flux, inhibitor | – | 4.68
Cc1cnc(-c2ccc(-c3ccc(NC(=O)Nc4c(F)cc(F)cc4F)cc3F)c3c2C(=O)NC3)[nH]1 | Vascular endothelial growth factor receptor 1 (FLT1, Homo sapiens, UniProt P17948) | enzyme activity, inhibitor | – | < 6.00
Cn1nc(C(=O)NCc2ccc(C(=O)O)cc2)cc1-c1ccc2[nH]c(-c3cncnc3)cc2c1 | MMP14 | enzyme activity, inhibitor | – | < 4.70
O=C1Nc2cc(Oc3ccc4c(c3)NC(=O)C4=O)ccc2C1=O | Protein-glutamine gamma-glutamyltransferase (TGM2, Homo sapiens, UniProt P21980) | enzyme activity, inhibitor | – | 4.40 to 4.52
CC(C)=CCCC(C)=CCn1cc(CC(P(=O)(O)O)P(=O)(O)O)nn1 | Protein farnesyltransferase (Rattus norvegicus, UniProt Q02293+Q04631) | enzyme activity, inhibitor, HPLC | – | 3.30
O=[N+]([O-])c1ccc(N2CCN(S(=O)(=O)c3ccc(Cl)cc3)CC2)cc1NCc1ccncc1 | Kir1 channel protein | ion flux, inhibitor | – | 6.12
Cc1cc(O)cc(C)c1C[C@H](NC(=O)[C@@H]1CCCN1C(=O)[C@H](CCCNC(=N)N)NC(=O)[C@H](CCCNC(=N)N)N(C)C(=O)CNC(=O)[C@@H](CO)NC(=O)CNC(=O)[C@H](Cc1cn(CCNC(=O)[C@H](CC(C)C)NC(=O)[C@H](CC(C)C)NC(=O)C2OC2C(=O)O)nn1)NC(=O)CN1CCN(CC(=O)O)CCN(CC(=O)O)CCN(CC(=O)O)CC1)C(=O)N[C@H](C(=O)N[C@@H](CC(C)C)C(=O)O)C(C)(C)C (mixture of isomers) | Neurotensin receptor type 1 (NTSR1, Homo sapiens, UniProt P30989) | ligand displacement, radioligand | – | 7.35
CC[C@H](C)[C@H](NC(C)=O)C(=O)N[C@@H](CCC(=O)O)C(=O)N[C@H](C(=O)N[C@H](C=O)CC(=O)O)[C@@H](C)O | Caspase-8 (CASP8, Homo sapiens, UniProt Q14790) | enzyme activity, inhibitor | – | 8.76
O=C(Oc1nsnc1N1CCc2ccccc2C1)N1CCCCC1 | Monoacylglycerol lipase ABHD6 (ABHD6, Homo sapiens, UniProt Q9BV23) | enzyme activity, inhibitor, fluorescence | lysate | 6.34
O=[N+]([O-])c1ccc(N2CCN(S(=O)(=O)c3ccc(Cl)cc3)CC2)cc1NCc1ccco1 | Kir1 channel protein | ion current, inhibitor, patch clamp | – | 7.47
NC(=O)c1cccc(-c2cccc(OC(=O)NC3CCCCC3)c2)c1 | Arylacetamide deacetylase (Homo sapiens, UniProt P22760) | enzyme activity, inhibitor | – | 6.72
CN1CCN(c2ccc(Nc3ncc4cc(C#N)c(=O)n(C5CCCC5)c4n3)cc2)CC1 | BTK | enzyme activity, inhibitor | – | 6.38
N#CN1C[C@H](n2nc(-c3ccc(Oc4ccc(Cl)cn4)cc3)c(C(N)=O)c2N)CCC12CC2 | BTK | enzyme activity, inhibitor | – | 8.40 to 9.30
O=S(=O)(c1ccc(F)cc1)N1CCN(c2cccc(NCc3ccncc3)c2)CC1 | Kir1 channel protein | ion flux, inhibitor | – | 5.05 to 5.40
COc1ccc(F)cc1C(=O)NCc1ccc(-c2nn([C@@H](C)C(F)(F)F)c(N)c2C(N)=O)cc1 | BTK | phosphorylation in cells, inhibitor | – | 8.41
